What all share (assay type): functional
For assay [1], the species on record is Rattus norvegicus. In words: Rate of O-Dealkylation by liver microsomes in rats induced with 3-MC; Rates are expressed as pmol of product per 30 min per mg of protein. The essentials: (§1)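 Male Wistar MRC rats (7–8 weeks old) received 3-MC 40 mg/kg ip in olive oil twice daily for 3 days and were fasted for the final 24 h. Liver microsomes were incubated at 0.5 mg protein/mL with substrate (BP in acetone, others in Me₂SO) for 30 min. Phenolic metabolites were read by fluorescence in base against synthetic phenol standards. Each rat was run in duplicate against a heat- or acetone-inactivated blank, and results are reported as mean ± SE.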
A general note: Liver microsomes are vesicles of endoplasmic reticulum, rich in cytochrome P450 enzymes.

Assay [2] is filed under the species Rattus norvegicus. Briefly: Rate of 3-hydroxylation by lung microsomes in rats induced with 3-MC; Rates are expressed as pmol of product per 30 min per mg of protein. The essentials: (§2)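 Microsomes from lungs (two rats pooled) of 7- or 8-week-old male Wistar MRC rats dosed ip twice daily for 3 days with 3-MC 40 mg/kg in olive oil or phenobarbital 40 mg/kg in saline, then fasted 24 h. Incubation at 1.0 mg protein/mL. BP was added in acetone, other substrates in Me2SO. Base-extracted phenols were read by fluorescence against synthetic phenol standards, in duplicate versus heat-inactivated blank; mean ± SE across rats.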

Assay [3] is filed under the species Rattus norvegicus. In words: Rate of 3-hydroxylation by lung microsomes in rats induced with PB; Rates are expressed as pmol of product per 30 min per mg of protein. The essentials: as §2
The species entered for assay [4] is Rattus norvegicus. Briefly: Rate of hydroxylation by liver microsomes in rats induced with 3-MC; Rates are expressed as pmol of product per 30 min per mg of protein. The essentials:
as §1

Assay [5] is filed under the species Rattus norvegicus. In words: Rate of hydroxylation by liver microsomes in rats induced with PB; Rates are expressed as pmol of product per 30 min per mg of protein. The essentials:
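Liver microsomes (two livers pooled) from 7- or 8-week-old male Wistar MRC rats given phenobarbital 40 mg/kg ip in saline twice daily for 3 days, fasted final 24 h. Incubation at 0.5 mg protein/mL, with BP (80 nmol) in acetone or other substrates in Me2SO. Phenolic metabolites were read by fluorescence in base, quantitated against synthetic 3- or 1-phenol standards, in duplicate versus heat-inactivated blank; mean ± SE across rats.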

For assay [6], the species on record is Rattus norvegicus. In words: Rate of hydroxylation by lung microsomes in rats induced with 3-MC; Rates are expressed as pmol of product per 30 min per mg of protein. The essentials:
(§3)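 For lung microsomes from 3-MC-induced rats, the dose was 40 mg/kg ip in olive oil, given twice daily for 3 days, followed by a 24 h fast. Incubation used 1.0 mg microsomal protein/mL, with BP added in acetone and derivatives in Me₂SO. Base-extractable phenols were measured by fluorescence and quantitated with synthetic hydroxy-BP standards. Duplicates were corrected against inactivated-microsome blanks, and results are given as mean ± SE across individual rats.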

The species named for assay [7] is Rattus norvegicus. In words: Rate of hydroxylation by lung microsomes in rats induced with PB; Rates are expressed as pmol of product per 30 min per mg of protein. The essentials:
(§4)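 Rats were pretreated with phenobarbital, 40 mg/kg ip in saline, twice daily for 3 days, and fasted the last 24 h. Lung microsomes were incubated at 1.0 mg protein/mL with substrate in acetone (BP) or Me₂SO. Product formed over 30 min was measured as fluorescence of phenolic metabolites in basic solution against synthetic phenol standards. Determinations were made in duplicate versus a heat-inactivated blank, and results are reported as mean ± SE.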

Assay [8] is filed under the species Rattus norvegicus. Briefly: Rate of O-Dealkylation by liver microsomes in rats induced with PB; Rates are expressed as pmol of product per 30 min per mg of protein. The essentials:
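Phenobarbital-induced rats: male Wistar MRC, 7–8 weeks, 40 mg/kg ip in saline twice daily for 3 days, fasted 24 h. Liver microsomes were used at 0.5 mg protein/mL. BP ethers were added in Me2SO, and phenolic products were measured by fluorescence of basic solutions against phenol standards. p-Nitroanisole O-demethylase was assayed by a modified Netter–Seidel method. Runs were in duplicate versus heat-inactivated blank; mean ± SE across rats.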

For assay [9], the species on record is Rattus norvegicus. Briefly: Rate of O-Dealkylation by lung microsomes in rats induced with 3-MC; Rates are expressed as pmol of product per 30 min per mg of protein. In outline: as §3
The species named for assay [10] is Rattus norvegicus. In words: Rate of O-Dealkylation by lung microsomes in rats induced with PB; Rates are expressed as pmol of product per 30 min per mg of protein. The essentials: as §4

On to `COc1ccc2ccc3c4ccccc4c(OC)c4ccc1c2c43`, for which the Rate (pmol/30 min/mg protein) in assay [1] was found to be 1250.
Consider `c1ccc2c(c1)cc1ccc3cccc4ccc2c1c34`, for which the Rate came out at 618 pM in assay [2] and 49 pM in [3]. Moreover, the Rate (pmol/30 min/mg protein) in assay [4] came to 5810; in [5], 1160.
Regarding `COc1c2ccccc2c2ccc3cccc4ccc1c2c43`, the Rate (pmol/30 min/mg protein) came to 9010 in assay [4], 1980 in [5], 576 in assay [6] and 69 in assay [7].
Take `CCCOc1ccc2ccc3c(OCCC)c4ccccc4c4ccc1c2c34`: in [1], the Rate (pmol/30 min/mg protein) worked out at 818.
As for `COCc1c2ccccc2c2ccc3cccc4ccc1c2c43`, the Rate (pmol/30 min/mg protein) in assay [4] worked out at 7040; in [6] it was 654.
The molecule `COc1ccc2ccc3c(OC)c4ccccc4c4ccc1c2c34` showed a Rate (pmol/30 min/mg protein) in assay [4] of 5700.
With `CCOc1ccc2ccc3c(OCC)c4ccccc4c4ccc1c2c34`, the Rate (pmol/30 min/mg protein) in [1] was 3360; in assay [8], 2850; in assay [9], 156; in assay [10], 48.
With `COc1ccc([N+](=O)[O-])cc1`, the Rate (pmol/30 min/mg protein) was 229000 in [1] and 103000 in assay [8].
Take `OCc1c2ccccc2c2ccc3cccc4ccc1c2c43`: the Rate (pmol/30 min/mg protein) in assay [4] worked out at 1510; in assay [6], 182.

Values taken from ChEMBL document CHEMBL1121496, “Metabolism of 6-substituted benzo[a]pyrene derivatives: O-dealkylation and regiospecificity in aromatic hydroxylation” (J Med Chem, 1980).
